Results taken from ChEMBL document CHEMBL2062373, “Discovery of pyrroloaminopyrazoles as novel PAK inhibitors” (J Med Chem, 2012).

Legend:
[1] = target: Serine/threonine-protein kinase MARK1 (Homo sapiens, UniProt Q9P0L2); experiment: Inhibition of MARK1
[2] = Clearance in rat at 5 mg/kg, iv and 10 mg/kg, po; type: ADME, organism-based; settings: in vivo
[3] = Octanol/buffer partition coefficient, log D of the compound at pH 7.4; type: physicochemical
[4] = Antitumor activity against human M24 cells xenografted in mouse assessed as tumor growth inhibition at 15 mg/kg, po BID for 15 days; type: functional; settings: M24, 360 h, read-out: TGI
HCT-116 [5] = experiment: Antitumor activity against human HCT116 cells xenografted in mouse assessed as tumor growth inhibition at 12.5 mg/kg, po BID for 15 days; type: functional; settings: HCT-116, 360 h, read-out: TGI
Summary of the method: (§1)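 HCT-116 colon carcinoma xenografts in mice. Compound given orally twice daily. Efficacy expressed as percent tumour growth inhibition (TGI).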

Mus musculus [6] = experiment: Free dug level in mouse xenografted with human M24 cells at 15 mg/kg, po BID for 15 days; type: ADME, organism-based; design: dose 15 mg/kg, route oral; settings: in vivo, 360 h
Summary of the method: (§2)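 The read-out is free drug exposure, reported as unbound average concentration (free Cave) in nM. It was obtained from mice dosed orally at the stated regimen, sid or bid, during the xenograft efficacy study.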

[7] = Half life in rat at 5 mg/kg, iv and 10 mg/kg, po; type: ADME, organism-based; settings: in vivo
[8] = target: Mitogen-activated protein kinase 3 (Homo sapiens) (UniProt P27361); experiment: Inhibition of ERK1; settings: concentration not given here
[9] = Metabolic stability in human liver microsomes assessed as extraction ratio; type: ADME, Microsome; settings: read-out: ERH
[10] = target: T1, Glycogen synthase kinase-3 beta (Homo sapiens, UniProt P49841)
Target sequence in this assay (P49841 whole entry): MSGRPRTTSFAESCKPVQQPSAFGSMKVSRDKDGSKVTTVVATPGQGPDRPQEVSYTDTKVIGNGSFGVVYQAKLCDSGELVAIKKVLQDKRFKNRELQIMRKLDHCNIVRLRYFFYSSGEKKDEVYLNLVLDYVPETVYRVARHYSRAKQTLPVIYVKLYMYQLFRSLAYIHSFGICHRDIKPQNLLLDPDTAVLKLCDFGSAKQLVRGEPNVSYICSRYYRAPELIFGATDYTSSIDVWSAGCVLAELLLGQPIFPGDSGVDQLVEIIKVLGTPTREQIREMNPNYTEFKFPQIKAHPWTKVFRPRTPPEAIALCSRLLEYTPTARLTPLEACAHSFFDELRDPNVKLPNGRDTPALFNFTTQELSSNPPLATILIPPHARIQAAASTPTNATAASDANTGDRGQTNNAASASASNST

Homo sapiens [11] = species: Homo sapiens; experiment: Inhibition of RSK at 1000 nM
[12] = target: Cyclin-dependent kinase 2 (Homo sapiens, UniProt P24941)
[13] = target: Serine/threonine-protein kinase PAK 4 (Homo sapiens, UniProt O96013); experiment: Inhibition of PAK4-mediated GEF-H1 phosphorylation at Ser810 by cell based assay; settings: read-out: EC50
[14] = target: T1, Glycogen synthase kinase-3 beta; experiment: Inhibition of GSK3beta at 1000 nM
Target sequence in this assay (P49841 whole entry, looked up): as the sequence (P49841 whole entry) above

[15] = Efflux ratio of permeability from basolateral to apical side over apical to basolateral side in human Caco2 cells; type: ADME, cell-based; settings: Caco-2
[16] = Oral bioavailability in dog; type: ADME, organism-based, Canis lupus familiaris; settings: in vivo
[17] = Clearance in dog; type: ADME, organism-based, Canis lupus familiaris; settings: in vivo
Mus musculus [18] = experiment: Free dug level in mouse xenografted with human M24 cells at 3.75 mg/kg, po BID for 15 days; type: ADME, organism-based; design: dose 3.75 mg/kg, route oral; settings: in vivo, 360 h
Mus musculus [19] = experiment: Free dug level in mouse xenografted with human M24 cells at 7.5 mg/kg, po BID for 15 days; type: ADME, organism-based; design: dose 7.5 mg/kg, route oral; settings: in vivo, 360 h; summary of the method: as §2
Homo sapiens [20] = species: Homo sapiens; experiment: Inhibition of PCTAIRE; settings: concentration not given here
[21] = Antitumor activity against human M24 cells xenografted in mouse assessed as tumor growth inhibition at 3.75 mg/kg, po BID for 15 days; type: functional; settings: M24, 360 h, read-out: TGI
HCT-116 [22] = experiment: Antitumor activity against human HCT116 cells xenografted in mouse assessed as tumor growth inhibition at 20 mg/kg, po BID for 15 days; type: functional; settings: HCT-116, 360 h, read-out: TGI; summary of the method: as §1
[23] = Oral bioavailability in rat at 10 mg/kg; type: ADME, organism-based; settings: in vivo
[24] = Half life in dog; type: ADME, organism-based, Canis lupus familiaris; settings: in vivo
Homo sapiens [25] = species: Homo sapiens; experiment: Inhibition of PKA at 1000 nM
[26] = target: T2, Mitogen-activated protein kinase 1 (Homo sapiens, UniProt P28482); experiment: Inhibition of Erk2
[27] = target: AMP-activated protein kinase, AMPK (Homo sapiens) (UniProt P54646+O43741+P54619+Q9UGJ0+Q9Y478+Q13131+Q9UGI9); experiment: Inhibition of AMPK at 1000 nM; type: protein-complex assay
[28] = target: T3, Serine/threonine-protein kinase D3 (Homo sapiens) (UniProt O94806); experiment: Inhibition of PKD3; settings: concentration not given here
T3 sequence (whole entry): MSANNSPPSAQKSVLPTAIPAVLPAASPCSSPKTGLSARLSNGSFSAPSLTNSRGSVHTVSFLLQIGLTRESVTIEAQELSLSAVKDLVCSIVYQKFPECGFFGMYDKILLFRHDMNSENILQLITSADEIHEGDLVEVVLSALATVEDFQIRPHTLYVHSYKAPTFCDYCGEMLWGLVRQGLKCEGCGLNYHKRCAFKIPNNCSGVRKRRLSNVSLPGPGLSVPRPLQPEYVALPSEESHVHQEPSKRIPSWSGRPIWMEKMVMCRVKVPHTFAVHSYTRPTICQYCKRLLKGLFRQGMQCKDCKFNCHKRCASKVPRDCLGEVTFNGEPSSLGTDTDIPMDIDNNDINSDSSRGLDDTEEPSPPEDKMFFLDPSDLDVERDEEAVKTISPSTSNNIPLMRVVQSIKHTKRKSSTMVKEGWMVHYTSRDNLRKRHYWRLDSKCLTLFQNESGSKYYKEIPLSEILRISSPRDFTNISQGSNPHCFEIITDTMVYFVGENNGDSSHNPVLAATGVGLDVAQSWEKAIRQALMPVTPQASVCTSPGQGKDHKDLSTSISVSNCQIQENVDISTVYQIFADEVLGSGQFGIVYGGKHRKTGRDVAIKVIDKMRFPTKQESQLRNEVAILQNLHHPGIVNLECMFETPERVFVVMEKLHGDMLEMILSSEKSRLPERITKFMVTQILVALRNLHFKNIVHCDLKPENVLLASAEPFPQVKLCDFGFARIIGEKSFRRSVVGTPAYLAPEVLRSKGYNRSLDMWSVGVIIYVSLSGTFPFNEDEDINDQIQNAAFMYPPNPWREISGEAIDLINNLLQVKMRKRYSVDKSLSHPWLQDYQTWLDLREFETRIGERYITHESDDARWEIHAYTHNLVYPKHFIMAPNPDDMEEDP

[29] = Volume of distribution at steady state in rat at 5 mg/kg, iv and 10 mg/kg, po; type: ADME, organism-based; settings: in vivo, read-out: Vdss
[30] = target: T2, Mitogen-activated protein kinase 1; experiment: Inhibition of Erk2 at 1000 nM
[31] = Antitumor activity against human M24 cells xenografted in mouse assessed as tumor growth inhibition at 7.5 mg/kg, po BID for 15 days; type: functional; settings: M24, 360 h, read-out: TGI

T2 sequence (P28482 whole entry): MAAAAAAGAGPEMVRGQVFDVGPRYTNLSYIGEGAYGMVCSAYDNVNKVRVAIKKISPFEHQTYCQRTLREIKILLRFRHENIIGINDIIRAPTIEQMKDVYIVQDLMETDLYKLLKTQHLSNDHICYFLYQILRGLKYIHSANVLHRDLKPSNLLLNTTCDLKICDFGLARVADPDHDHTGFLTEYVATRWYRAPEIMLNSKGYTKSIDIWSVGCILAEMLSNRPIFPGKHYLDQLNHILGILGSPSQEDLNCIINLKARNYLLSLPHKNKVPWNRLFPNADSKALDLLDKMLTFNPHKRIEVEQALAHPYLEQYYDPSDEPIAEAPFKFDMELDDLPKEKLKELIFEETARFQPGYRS
Sequence of Serine/threonine-protein kinase PAK 4 (O96013 whole entry): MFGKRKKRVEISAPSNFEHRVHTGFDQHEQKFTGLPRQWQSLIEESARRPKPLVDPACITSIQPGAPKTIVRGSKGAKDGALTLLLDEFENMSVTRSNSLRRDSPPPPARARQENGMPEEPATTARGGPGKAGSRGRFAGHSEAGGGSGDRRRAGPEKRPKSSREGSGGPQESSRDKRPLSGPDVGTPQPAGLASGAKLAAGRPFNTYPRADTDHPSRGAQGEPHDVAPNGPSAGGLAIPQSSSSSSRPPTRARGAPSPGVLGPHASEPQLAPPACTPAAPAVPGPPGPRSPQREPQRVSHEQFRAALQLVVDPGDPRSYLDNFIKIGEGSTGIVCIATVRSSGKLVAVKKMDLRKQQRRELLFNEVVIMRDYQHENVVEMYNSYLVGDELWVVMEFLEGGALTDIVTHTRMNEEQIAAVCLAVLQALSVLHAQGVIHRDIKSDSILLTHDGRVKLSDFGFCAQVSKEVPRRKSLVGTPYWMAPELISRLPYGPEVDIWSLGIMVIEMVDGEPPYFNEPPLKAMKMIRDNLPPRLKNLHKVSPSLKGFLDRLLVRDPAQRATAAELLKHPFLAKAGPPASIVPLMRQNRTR
Sequence of Serine/threonine-protein kinase MARK1 (Q9P0L2 whole entry): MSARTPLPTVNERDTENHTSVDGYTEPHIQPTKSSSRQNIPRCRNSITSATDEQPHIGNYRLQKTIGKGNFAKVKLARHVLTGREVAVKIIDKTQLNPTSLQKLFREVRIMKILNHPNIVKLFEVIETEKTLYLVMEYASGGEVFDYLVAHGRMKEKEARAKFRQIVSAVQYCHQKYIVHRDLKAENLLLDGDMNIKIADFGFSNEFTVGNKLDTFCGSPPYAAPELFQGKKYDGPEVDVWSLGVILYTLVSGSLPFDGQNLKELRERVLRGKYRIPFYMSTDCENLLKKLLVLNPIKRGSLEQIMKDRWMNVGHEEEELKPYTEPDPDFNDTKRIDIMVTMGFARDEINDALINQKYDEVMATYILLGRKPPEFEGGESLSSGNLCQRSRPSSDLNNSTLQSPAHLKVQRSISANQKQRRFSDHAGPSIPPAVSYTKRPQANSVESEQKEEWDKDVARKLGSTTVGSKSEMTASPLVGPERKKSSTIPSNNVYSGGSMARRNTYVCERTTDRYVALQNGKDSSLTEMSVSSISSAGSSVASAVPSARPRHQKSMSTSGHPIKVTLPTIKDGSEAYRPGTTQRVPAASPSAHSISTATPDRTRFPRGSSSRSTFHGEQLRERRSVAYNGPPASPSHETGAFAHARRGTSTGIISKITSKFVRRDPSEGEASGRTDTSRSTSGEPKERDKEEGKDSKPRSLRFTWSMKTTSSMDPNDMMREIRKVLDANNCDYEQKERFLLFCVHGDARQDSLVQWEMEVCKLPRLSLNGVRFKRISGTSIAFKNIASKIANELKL
Sequence of Mitogen-activated protein kinase 3 (Homo sapiens) (P27361 whole entry): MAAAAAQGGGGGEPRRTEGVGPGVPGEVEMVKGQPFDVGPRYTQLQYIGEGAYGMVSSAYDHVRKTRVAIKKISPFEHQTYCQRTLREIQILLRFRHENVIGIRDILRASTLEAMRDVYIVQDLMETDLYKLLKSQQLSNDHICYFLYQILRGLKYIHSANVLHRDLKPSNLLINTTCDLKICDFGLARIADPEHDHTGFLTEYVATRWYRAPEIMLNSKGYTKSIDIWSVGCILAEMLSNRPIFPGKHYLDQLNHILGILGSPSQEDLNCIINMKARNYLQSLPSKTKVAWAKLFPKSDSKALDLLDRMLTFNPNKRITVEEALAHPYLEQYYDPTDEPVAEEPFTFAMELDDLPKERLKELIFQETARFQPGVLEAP

- IC50 [1]: 115 nM
- clearance [2]: 52 mL/min/kg
- logD [3]: 2.52
- Drug uptake(free) (Mus musculus [6]): 50.5 nM
- half-life [7]: 48 min
- inhibition [8]: > 40%
- hepatic extraction ratio [9]: 0.44
- IC50 [10]: 227 nM
- inhibition (Homo sapiens [11]): > 70%
- IC50 [12]: 450 nM
- EC50 [13]: 4 nM
- inhibition [14]: > 70%
- efflux ratio [15]: 9.9
- bioavailability [16]: 20%
- clearance [17]: 12 mL/min/kg
- Drug uptake(free) (Mus musculus [18]): 5.3 nM
- Drug uptake(free) (Mus musculus [19]): 28.3 nM
- inhibition (Homo sapiens [20]): > 40%
- bioavailability [23]: 15%
- half-life [24]: 132 min
- inhibition (Homo sapiens [25]): > 70%
- IC50 [26]: 170 nM
- inhibition [27]: > 70%
- inhibition [28]: > 40%
- Vd [29]: 2.8 L/kg
- inhibition [30]: > 70%
Compound: CN(C)C[C@@H](OC(=O)N1Cc2c(NC(=O)C(C)(C)C)n[nH]c2C1(C)C)c1ccccc1
- inhibition in vivo at 15 mg/kg [4]: 68%
- inhibition in vivo at 12.5 mg/kg (HCT-116 [5]): 37%
- inhibition in vivo at 3.75 mg/kg [21]: 41%
- inhibition in vivo at 20 mg/kg (HCT-116 [22]): 52%
- inhibition in vivo at 7.5 mg/kg [31]: 61%
